Test results as given in ChEMBL document CHEMBL4680111, “Target Validation and Identification of Novel Boronate Inhibitors of the Plasmodium falciparum Proteasome” (J Med Chem, 2018).
The source made the active and inactive calls. The rule behind the calls is not given here.

Experiments:
[1] = Inhibition of Plasmodium falciparum 20S proteasome beta 5 subunit chymotrypsin-like activity using fluorogenic peptide Ac-WLA-AMC as substrate in presence of PA28alpha incubated for 1 to 2 hrs by fluorescence microplate reader assay
[2] = target: T1, Proteasome Macropain subunit MB1 (Homo sapiens) (UniProt P28074); test: Inhibition of human 20S constitutive proteasome beta 5 subunit assessed as inhibition of BMV037 probe labeling at 1 to 10 uM incubated for 1 hr by SDS-PAGE analysis; conditions: dose 1-10 µM
T1 sequence (whole entry): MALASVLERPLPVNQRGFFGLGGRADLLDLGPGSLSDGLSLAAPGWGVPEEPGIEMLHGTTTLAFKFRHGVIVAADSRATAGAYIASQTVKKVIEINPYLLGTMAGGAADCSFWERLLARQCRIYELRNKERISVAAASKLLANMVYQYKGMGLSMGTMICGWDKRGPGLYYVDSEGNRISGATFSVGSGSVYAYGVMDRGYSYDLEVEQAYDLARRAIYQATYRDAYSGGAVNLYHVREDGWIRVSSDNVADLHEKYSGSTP
In short: (§1)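 Purified human constitutive 20S (20 nM) was treated with compound at 37°C for 1 h, then labelled with 10 µM BMV037 at 37°C for 2 h. Samples were run on 10% Bis-Tris gel with MOPS buffer, and active subunits were detected by Cy5 fluorescence scan.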

[3] = test system: Plasmodium falciparum 3D7; test: Inhibition of 20S proteasome beta 1 subunit from bortezomib resistant Plasmodium falciparum 3D7 trophozoite infected erythrocytes assessed as inhibition of BMV037 probe labeling at 1 to 10 uM incubated for 1 hr by SDS-PAGE analysis; conditions: dose 1-10 µM
[4] = target: T2, Proteasome subunit beta type-9 (Homo sapiens) (UniProt P28065); test: Inhibition of human 20S immunoproteasome beta 1 subunit assessed as inhibition of BMV037 probe labeling at 1 to 10 uM incubated for 1 hr by SDS-PAGE analysis; conditions: dose 1-10 µM
T2 sequence (whole entry): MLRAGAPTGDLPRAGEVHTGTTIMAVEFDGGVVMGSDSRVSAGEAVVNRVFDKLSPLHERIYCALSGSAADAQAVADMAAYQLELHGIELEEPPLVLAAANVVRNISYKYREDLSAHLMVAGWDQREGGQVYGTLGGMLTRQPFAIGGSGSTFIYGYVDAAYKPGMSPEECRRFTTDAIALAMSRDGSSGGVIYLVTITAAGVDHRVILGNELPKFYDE
In short: (§2)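 Purified human immuno-20S (20 nM) was incubated with compound at 37°C for 1 h, then labelled with 10 µM BMV037 at 37°C for 2 h. Samples were run on 4-12% Bis-Tris gel with MES buffer, and active subunits were visualised by Cy5 fluorescence.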

[5] = test system: Plasmodium falciparum; test: Antiplasmodial activity against sorbitol synchronized ring stage bortezomib-resistant Plasmodium falciparum 3D7 clone B2a assessed as reduction in parasitemia incubated for 72 hrs by Syto-61 staining dye based flow cytometry analysis; format: functional; conditions: read-out: LD50 (the source's name)
In short: (§3)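 Sorbitol-treated ring-stage parasites in O+ human erythrocytes were incubated with compound for 72 h, and viability was read in the second cycle. Read-out was Syto-61 (2 µM) flow cytometry of parasitemia, normalized to untreated and 2 µM DHA-killed controls. Mean ± SEM of three independent experiments.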

[6] = test system: Plasmodium falciparum; test: Antiplasmodial activity against sorbitol synchronized ring stage bortezomib-resistant Plasmodium falciparum 3D7 clone B1a assessed as reduction in parasitemia incubated for 72 hrs by Syto-61 staining dye based flow cytometry analysis; format: functional; conditions: read-out: LD50 (the source's name); in short: as §3
[7] = test system: Plasmodium falciparum; test: Antiplasmodial activity against DHA-resistant and sorbitol synchronized ring stage forms of Plasmodium falciparum Cam3.II^R539T expressing K13 mutant assessed as reduction in parasitemia incubated for 3 hrs by pulse exposure based Syto-61 staining dye based flow cytometry analysis; format: functional; conditions: read-out: LD50 (the source's name)
In short: (§4)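 Tightly synchronized early-ring parasites (1-3 h post-invasion) exposed to compound for 3 h, then viability assessed in the next cycle. Cells stained with 2 µM Syto-61 and parasitemia read by flow cytometry, normalized to untreated and kill controls (2 µM DHA, 48-72 h). Mean ± SEM of three independent experiments.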

[8] = Inhibition of Plasmodium falciparum 20S proteasome beta 2 subunit trypsin-like activity using fluorogenic peptide Ac-WLR-AMC as substrate in presence of PA28alpha incubated for 1 to 2 hrs by fluorescence microplate reader assay
[9] = target: T3, Proteasome subunit beta type-8 (Homo sapiens) (UniProt P28062); test: Inhibition of human 20S immunoproteasome beta 5 subunit assessed as inhibition of BMV037 probe labeling at 1 to 10 uM incubated for 1 hr by SDS-PAGE analysis; conditions: dose 1-10 µM; in short: as §2
T3 sequence (whole entry): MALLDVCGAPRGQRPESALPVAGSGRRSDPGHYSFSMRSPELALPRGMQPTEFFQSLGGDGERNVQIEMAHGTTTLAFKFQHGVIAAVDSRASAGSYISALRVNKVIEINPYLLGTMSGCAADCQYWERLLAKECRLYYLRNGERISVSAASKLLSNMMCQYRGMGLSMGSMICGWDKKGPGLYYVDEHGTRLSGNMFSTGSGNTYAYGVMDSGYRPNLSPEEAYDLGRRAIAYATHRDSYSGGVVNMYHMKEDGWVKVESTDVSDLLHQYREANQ

[10] = Inhibition of Plasmodium falciparum 20S proteasome beta 1 subunit caspase-like activity using fluorogenic peptide Ac-nLPnLD-AMC as substrate in presence of PA28alpha incubated for 1 to 2 hrs by fluorescence microplate reader assay
[11] = test system: Plasmodium falciparum; test: Antiplasmodial activity against DHA-sensitive and sorbitol synchronized ring stage forms of Plasmodium falciparum Cam3.II^rev expressing K13 wild-type genotype assessed as reduction in parasitemia incubated for 3 hrs by pulse exposure based Syto-61 staining dye based flow cytometry analysis; format: functional; conditions: read-out: LD50 (the source's name); in short: as §4
[12] = target: T4, Proteasome component C5 (Homo sapiens) (UniProt P20618); test: Inhibition of human 20S constitutive proteasome beta 1 subunit assessed as inhibition of BMV037 probe labeling at 1 to 10 uM incubated for 1 hr by SDS-PAGE analysis; conditions: dose 1-10 µM; in short: as §1
T4 sequence (whole entry): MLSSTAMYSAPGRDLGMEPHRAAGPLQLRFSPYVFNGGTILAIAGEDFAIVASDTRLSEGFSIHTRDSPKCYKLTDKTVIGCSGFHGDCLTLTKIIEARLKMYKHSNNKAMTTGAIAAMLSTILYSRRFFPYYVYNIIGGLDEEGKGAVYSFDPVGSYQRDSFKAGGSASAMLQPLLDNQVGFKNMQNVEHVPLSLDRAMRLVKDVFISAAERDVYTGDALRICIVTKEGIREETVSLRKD

[13] = test system: Plasmodium falciparum 3D7; test: Inhibition of 20S proteasome beta 5 subunit from bortezomib resistant Plasmodium falciparum 3D7 trophozoite infected erythrocytes assessed as inhibition of BMV037 probe labeling at 1 to 10 uM incubated for 1 hr by SDS-PAGE analysis; conditions: dose 1-10 µM
[14] = test system: Plasmodium falciparum; test: Antiplasmodial activity against sorbitol synchronized ring stage Plasmodium falciparum 3D7 assessed as reduction in parasitemia incubated for 72 hrs by Syto-61 staining dye based flow cytometry analysis; format: functional; conditions: read-out: LD50 (the source's name); in short: as §3
[15] = test system: Plasmodium falciparum; test: Inhibition of proteasome in Plasmodium falciparum trophozoite stage transfected with GFP-DD assessed as reduction in GFP-DD fusion protein degradation at 0.02 to 0.5 uM incubated for 3 hrs in absence of Shield-1 by Western blot analysis; conditions: dose 0.02-0.5 µM
In short: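 GFP-DD reporter parasites were held in Shield-1 for 24 h, washed out, then treated as trophozoites (5% hematocrit, 5% parasitemia) with compound for 3 h at 37°C. […] Representative of four independent experiments.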

[16] = test system: Plasmodium falciparum; test: Inhibition of Plasmodium falciparum 20S proteasome beta 2 subunit trypsin-like activity using fluorogenic peptide Ac-WLR-AMC as substrate in presence of PA28alpha at 0.8 uM measured over 5 hrs by fluorescence microplate reader assay
[17] = test system: Plasmodium falciparum; test: Inhibition of Plasmodium falciparum 20S proteasome beta 5 subunit chymotrypsin-like activity using fluorogenic peptide Ac-WLA-AMC as substrate in presence of PA28alpha at 0.8 uM measured over 5 hrs by fluorescence microplate reader assay
[18] = test system: Plasmodium falciparum; test: Inhibition of Plasmodium falciparum 20S proteasome beta 1 subunit caspase-like activity using fluorogenic peptide Ac-nLPnLD-AMC as substrate in presence of PA28alpha at 0.8 uM measured over 5 hrs by fluorescence microplate reader assay
[19] = target: T5, Proteasome subunit beta type-9 (Homo sapiens, UniProt P28065); test: Inhibition of human 20S immunoproteasome beta 1 subunit caspase-like activity using fluorogenic peptide Ac-nLPnLD-AMC as substrate in presence of PA28alpha incubated for 1 to 2 hrs by fluorescence microplate reader assay
T5 sequence (P28065 whole entry): T2 sequence (whole entry)

[20] = target: T6, Proteasome subunit beta type-6 (Homo sapiens, UniProt P28072); test: Inhibition of human 20S constitutive proteasome beta 1 subunit caspase-like activity using fluorogenic peptide Ac-nLPnLD-AMC as substrate in presence of PA28alpha incubated for 1 to 2 hrs by fluorescence microplate reader assay
T6 sequence (P28072 whole entry): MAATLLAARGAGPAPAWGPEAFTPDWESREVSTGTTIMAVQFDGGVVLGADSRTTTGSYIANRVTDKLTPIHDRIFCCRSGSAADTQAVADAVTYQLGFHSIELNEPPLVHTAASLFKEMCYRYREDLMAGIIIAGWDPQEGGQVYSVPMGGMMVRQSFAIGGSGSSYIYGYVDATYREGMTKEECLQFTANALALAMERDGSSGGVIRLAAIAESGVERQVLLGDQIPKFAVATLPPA

[21] = target: T7, Proteasome subunit beta type-10 (Homo sapiens, UniProt P40306); test: Inhibition of human 20S immunoproteasome beta 2 subunit trypsin-like activity using fluorogenic peptide Ac-WLR-AMC as substrate in presence of PA28alpha incubated for 1 to 2 hrs by fluorescence microplate reader assay
T7 sequence (P40306 whole entry): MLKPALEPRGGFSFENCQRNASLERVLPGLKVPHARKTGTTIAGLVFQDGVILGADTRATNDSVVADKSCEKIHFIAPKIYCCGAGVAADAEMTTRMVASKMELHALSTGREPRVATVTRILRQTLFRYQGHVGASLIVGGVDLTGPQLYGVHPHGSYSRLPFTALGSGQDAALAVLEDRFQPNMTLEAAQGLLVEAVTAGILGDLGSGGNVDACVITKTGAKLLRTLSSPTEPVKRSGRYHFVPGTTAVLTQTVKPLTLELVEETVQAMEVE

[22] = target: T8, Proteasome subunit beta type-8 (Homo sapiens, UniProt P28062); test: Inhibition of human 20S immunoproteasome beta 5 subunit chymotrypsin-like activity using fluorogenic peptide Ac-WLA-AMC as substrate in presence of PA28alpha incubated for 1 to 2 hrs by fluorescence microplate reader assay
T8 sequence (P28062 whole entry): T3 sequence (whole entry)

[23] = target: T9, Proteasome Macropain subunit MB1 (Homo sapiens, UniProt P28074); test: Inhibition of human 20S constitutive proteasome beta 5 subunit chymotrypsin-like activity using fluorogenic peptide Ac-WLA-AMC as substrate in presence of PA28alpha incubated for 1 to 2 hrs by fluorescence microplate reader assay
T9 sequence (P28074 whole entry): T1 sequence (whole entry)

[24] = target: T10, Proteasome subunit beta type-7 (Homo sapiens, UniProt Q99436); test: Inhibition of human 20S constitutive proteasome beta 2 subunit trypsin-like activity using fluorogenic peptide Ac-WLR-AMC as substrate in presence of PA28alpha incubated for 1 to 2 hrs by fluorescence microplate reader assay
T10 sequence (Q99436 whole entry): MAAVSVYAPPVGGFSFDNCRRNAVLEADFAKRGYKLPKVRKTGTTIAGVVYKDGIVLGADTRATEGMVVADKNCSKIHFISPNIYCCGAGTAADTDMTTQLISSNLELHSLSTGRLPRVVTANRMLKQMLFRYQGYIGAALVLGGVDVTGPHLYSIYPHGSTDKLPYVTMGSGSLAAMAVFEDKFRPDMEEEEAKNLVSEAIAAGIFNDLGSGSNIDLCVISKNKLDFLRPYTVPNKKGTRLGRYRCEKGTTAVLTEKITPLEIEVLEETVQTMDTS

[25] = test system: Plasmodium falciparum 3D7; test: Inhibition of 20S proteasome beta 5 subunit in bortezomib-resistant Plasmodium falciparum 3D7 assessed as inhibition of BMV037 probe labeling at 1 to 10 uM incubated for 1 hr by SDS-PAGE analysis; conditions: dose 1-10 µM
[26] = Selectivity index, ratio of LD50 for cytotoxicity against human HepG2 cells to LD50 for antiplasmodial activity against Plasmodium falciparum 3D7 sorbitol-treated ring stage; format: toxicity, cell-based; conditions: read-out: Selectivity Index

For CC(C)C[C@H](NC(=O)[C@H](Cc1ccccc1)NC(=O)c1cnccn1)B(O)O [BORTEZOMIB], the IC50 [1] was 53 nM, the inhibition [2] was “Active” and the inhibition [3] was “Active”. The inhibition [4] was “Active”, the LC50 [5] was 1100 nM and the LC50 [6] was 1300 nM. The LC50 [7] was 120 nM, the IC50 [8] was 1600 nM and the inhibition [9] was “Active”. For the same compound, the IC50 [10] was 320 nM, the LC50 [11] was 180 nM and the inhibition [12] was “Active”. The inhibition [13] was “Active”, the LC50 [14] was 60 nM and the inhibition [15] was “Active”.
With CC(C)C[C@H](NC(=O)[C@H](CCc1ccccc1)NC(=O)CN1CCOCC1)C(=O)N[C@@H](Cc1ccccc1)C(=O)N[C@@H](CC(C)C)C(=O)[C@@]1(C)CO1 the inhibition [16] was “Active”, the inhibition [17] was “Active” and the inhibition [18] was “inactive”.
CC(=O)N1CCC[C@H]1C(=O)N[C@@H](C)C(=O)N[C@@H](CC(C)C)B(O)O gave an IC50 [1] of 2900 nM, an IC50 [19] of 13 nM and an IC50 [20] of 320 nM. For the same compound, the LC50 [7] was 1500 nM, the IC50 [21] was > 10000 nM and the IC50 [8] was > 10000 nM. The IC50 [22] was 63 nM, the IC50 [23] was 97 nM and the IC50 [24] was > 10000 nM. For the same compound, the IC50 [10] was 3000 nM, the inhibition [25] was “inactive” and the LC50 [11] was 1800 nM. For the same compound, the selectivity ratio [26] was 15 and the LC50 [14] was 160 nM.
